Rows were chosen to be rich in hits. Some 4.7% of all compounds tested hit in one or more screens of this group.
MrgX1 agonist – agonists of human MrgX1 receptor, primary screen, HEK293 cells, Fluo-4 calcium flux | B-score at 10 µM | Fluo-4 calcium fluorescence, agonist mode; hits give high values | Mas-related G-protein coupled receptor member X1 (Homo sapiens), Q96LB2 | hit rate 0.44% among 310,000;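 active = calcium response B-score plate-corrected fluorescence ratio at least 3 library SD, with starting fluorescence B-score inside 5 SD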
Target sequence (Q96LB2 whole entry, looked up): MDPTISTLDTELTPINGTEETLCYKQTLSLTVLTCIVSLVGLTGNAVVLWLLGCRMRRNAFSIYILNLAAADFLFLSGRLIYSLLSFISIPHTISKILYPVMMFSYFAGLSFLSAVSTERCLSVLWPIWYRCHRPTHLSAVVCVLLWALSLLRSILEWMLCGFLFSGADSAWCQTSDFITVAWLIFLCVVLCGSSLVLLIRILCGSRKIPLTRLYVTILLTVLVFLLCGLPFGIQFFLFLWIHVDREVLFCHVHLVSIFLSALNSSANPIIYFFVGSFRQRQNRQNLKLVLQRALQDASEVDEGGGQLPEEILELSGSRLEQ
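Assay system: MrgX1-expressing HEK293 cells / Amount: fifteen thousand cells per well / Doses: test compound in the initial addition of three / Timing: cells plated overnight, dye loaded 0.5 h 37 °C, 0.5 h room temperature / Technique: kinetic calcium dye fluorescence, Fluo-4 NW / Control set: positive and negative controls per plate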
KCC2 mod – KCC2 cotransporter modulators, thallium flux, primary screen, cell-based, HEK293 KCC2, FluoZin-2 fluorescence, MLSMR | Solute carrier family 12 member 5 (Homo sapiens), Q9H2X9 | KCC2 cells, thallium flux FluoZin-2 fluorescence | B-score of Tl+ flux slope (higher = more flux/activation; lower = inhibition) at 10 µM | hit rate 2.2% among 190,000;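 active = thallium flux slope and its plate-corrected score both differing from the plate sample mean at a set confidence after two filtering rounds, in either direction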;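 note: slope of fluorescence scaled to starting intensity during 10 to 20 s after thallium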
MrgX1 allo act – positive allosteric modulators of MrgX1, primary screen, HEK293 cells, Fluo-4 calcium flux | Mas-related G-protein coupled receptor member X1 (Homo sapiens), Q96LB2 | FDSS; hits give high values | B-score at 10 µM | hit rate 0.63% among 310,000;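 active = plate-corrected calcium response at least 3 library SD above typical, normal starting fluorescence, not activating the receptor alone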;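 note: compound read alongside a low EC10 to EC30 dose of BAM8-22 agonist; peak minus trough fluorescence over baseline measured at the second addition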
RGS4 block – RGS4 inhibitors, primary screen, cell-based, HEK293 M3R inducible RGS4, calcium flux; hit rate 0.45% among 310,000; AID 463165, 2010; B-score at 10 µM; Regulator of G-protein signaling 4 (Homo sapiens), P49798; Fluo-4 calcium flux; hits give high values; triggered by carbachol at its EC20;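 active = B-score, a plate-corrected calcium signal, over three deviations above library mean, with baseline fluorescence within five deviations of library mean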;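 note: RGS4 expression induced by doxycycline in cells with stable M3 receptor; B-score is computed from the integrated fluorescence ratio over baseline after carbachol; higher B-score means a larger calcium signal and so more RGS4 inhibition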
Target sequence (P49798 whole entry, looked up): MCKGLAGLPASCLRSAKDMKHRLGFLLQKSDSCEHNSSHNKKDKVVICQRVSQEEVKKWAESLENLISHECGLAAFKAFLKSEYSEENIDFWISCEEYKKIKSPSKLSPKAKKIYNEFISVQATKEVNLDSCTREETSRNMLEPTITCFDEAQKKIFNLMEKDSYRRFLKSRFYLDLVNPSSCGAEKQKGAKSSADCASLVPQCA
MrgX1 antagonist – antagonists of human MrgX1 receptor, primary screen, HEK293 cells, Fluo-4 calcium flux; Mas-related G-protein coupled receptor member X1 (Homo sapiens), Q96LB2; BAM8-22 antagonism; hits give low values; B-score at 10 µM; hit rate 1.3% among 310,000; AID 588676, 2011;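 active = calcium-response B-score plate-corrected more than 3 library SD below zero, starting fluorescence within 5 deviations, no agonist response on first addition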;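 note: peak minus trough fluorescence over baseline after final BAM8-22 challenge near maximal dose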
RGS4 act – RGS4 potentiators or activators, primary screen, cell-based, HEK293 M3R inducible RGS4, calcium flux; hit rate 0.92% among 310,000; AID 463111, 2010; B-score at 10 µM; carbachol calcium flux Fluo4; hits give low values;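 active = B-score of the integrated calcium signal more than 4 SD below the library mean, with starting fluorescence not abnormally high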;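 note: negative B-score means reduced calcium response which marks RGS4 activation or potentiation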
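test system = HEK293 cells with stable M3R and inducible RGS4 | schedule = recording 10 s baseline at 1 Hz, 100 s post-agonist | technique = Fluo4-AM (2 µM) calcium-flux fluorescence, kinetic read | measure = Agonist-evoked peak-minus-minimum fluorescence over baseline, integrated ratio, B score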
KCC2 sec1 – KCC2 modulators in sodium-free buffer, confirmation, cell-based, HEK293 KCC2, thallium flux, secondary assay; shares compounds with KCC2 mod; FluoZin2 fluorescence; hits give high values; normalised thallium flux (F/F0 slope) at 10 µM; hit rate 15% among 3,700; AID 1713, 2009;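 active = thallium flux slope above the same plate's solvent-only control mean plus 3 SD; inconclusive = the two replicate wells disagree; inactive = no significant difference from solvent-only control wells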
KCC2 bumet counter – thallium flux persisting under bumetanide in KCC2 cells, confirmation, counter-screen for KCC2 modulator project, cell-based, HEK293 KCC2, FluoZin2, secondary assay 3; shares compounds with KCC2 mod; HEK293-KCC2 + bumetanide/ouabain; hits give high values; normalized thallium flux at 10 µM; hit rate 49% among 3,700;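 active = thallium entry rate above the same plate's blocked-transporter control wells by more than 3 SD; inconclusive = the two repeat wells disagree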;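 note: raw slope of fluorescence over initial fluorescence between 10 and 20 s after thallium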
KCC2 sec2 – KCC2 modulators without ouabain present, confirmation, cell-based, HEK293 KCC2, thallium flux, FluoZin2, secondary assay 2. normalized thallium flux at 10 µM. hit rate 23% among 3,700. shares compounds with KCC2 mod. thallium flux FluoZin2 fluorescence; actives lie on both sides; F/F0 rise rate, 10–20 s post-thallium;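 active = thallium flux slope more than 3 SD above or below the plate's solvent-only control mean, mostly below; inconclusive = the two repeat wells disagreed; inactive = no significant shift from solvent-only controls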;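 note: raw slope with 0.1% DMSO as baseline and bumetanide as block control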
HEK293 Tl flux – thallium flux modulation in parental HEK cells, confirmation, counter-screen for KCC2 modulator project, cell-based, counterscreen 1 | thallium flux rate (normalised fluorescence) at 10 µM | hit rate 46% among 3,700 | HEK293 parental cells, thallium flux FluoZin2, ouabain; baseline-ratio fluorescence slope, 10–20 s after thallium | shares compounds with KCC2 mod;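 active = thallium flux rate significantly above the same plate's solvent-only control wells, beyond their mean plus 3 SD; inconclusive = the two replicate wells gave conflicting results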
KCC2 ouabain – KCC2 inhibitors and activators, ouabain retest, confirmation, HEK-KCC2 cells | shares compounds with KCC2 mod | HEK293-KCC2, thallium flux FluoZin2 fluorescence; bidirectional: low = inhibitor, high = activator | raw Tl+ flux slope (below DMSO = inhibition, above = activation) at 10 µM | hit rate 48% among 3,700;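 active = thallium flux slope beyond 3 SD from same-plate DMSO control mean in most replicates, usually higher, sometimes lower; inconclusive = repeat tests gave conflicting results; inactive = no significant difference from controls in most replicates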;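 note: slope of initial-normalized fluorescence between seconds 10 and 20 after thallium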
HEK293 Tl flux2 – native HEK Tl+ uptake effects, second counter-screen – HEK cells, counterscreen 2, counter-screen for KCC2 modulator project, confirmation; shares compounds with KCC2 mod; HEK293 parental, thallium flux FluoZin-2 fluorescence slope; thallium flux slope at 10 µM; hit rate 33% among 3,700; AID 1718, 2009;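 active = thallium flux slope above the same plate's solvent-control mean plus 3 SD in both duplicate wells; inconclusive = duplicate wells that disagreed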;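 note: run without ouabain in cells lacking the KCC2 cotransporter; slope of fluorescence scaled to its starting value between 10 and 20 s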
* = called active by the depositor; i = inactive; ? = inconclusive; . = not tested or not shown.

SMILES	MrgX1 agonist	KCC2 mod	MrgX1 allo act	RGS4 block	MrgX1 antagonist	RGS4 act	KCC2 sec1	KCC2 bumet counter	KCC2 sec2	HEK293 Tl flux	KCC2 ouabain	HEK293 Tl flux2
COCCNC(=O)Cn1ccc2cc(S(=O)(=O)N3CCCCC3)ccc21	i	.	i	i	i	i	.	.	.	.	.	.
CC(/C=N/n1c(COc2ccccc2)n[nH]c1=S)=C\c1ccco1	i	121*	i	i	i	i	0.0147*	0.173*	0.0343	0.0549*	0.0456*	0.0135*
CC(C)CCn1c(=O)c2ccccc2n2c(=S)[nH]nc12	i	.	i	i	i	i	.	.	.	.	.	.
CCN1C(=NCc2ccco2)N[C@@H](c2cccc(F)c2)C(C(=O)OC)=C1C	i	.	i	i	i	i	.	.	.	.	.	.
CCCCOC(=O)C1=C(C)NC2=C(C(=O)CCC2)C1c1cc(OC)ccc1OC (configuration not stated)	i	7.52*	i	i	i	i	0.00713	0.00561	0.0292	0.00654	0.0192	0.00915
O=C(CCc1ccccc1)N=C1SC2CS(=O)(=O)CC2N1c1ccccc1F (configuration not stated)	i	.	i	i	i	i	.	.	.	.	.	.
S=c1[nH]nc(C2CCCCC2)n1/N=C/c1cccs1	i	6.07*	i	i	i	i	0.0131*	0.0645*	0.0328	0.0232*	?	?
NC(=O)C1CCN(C(=O)c2cc3ccccc3cc2O)CC1	i	.	i	i	i	i	.	.	.	.	.	.
S=c1[nH]nc(Nc2ccccc2Cl)s1	i	-5.33*	i	i	i	i	0.00413*	0.00938*	0.0215*	0.0118*	0.0124*	0.0144*
CNC(=S)N=Nc1c(O)[nH]c2ccccc12	i	4.14*	i	i	i	i	0.0114	0.0209*	0.0341	0.0106*	0.0242	0.0117*
Cc1ccc(OCC(=O)NCCNC(=O)c2ccco2)cc1C	i	.	i	i	i	i	.	.	.	.	.	.
